# Screens from PubChem BioAssay.
# A1 inh – caspase 3/7 activation in MEF A1-2A-BIM cells, primary screen, A1 inhibitor project, cell-based, luminescence, HTS | AID 2462, 2010 | caspase activation, % (no concentration beside the values) | Caspase-Glo 3/7 luminescence, 3 h; percent of clofoctol response, vehicle zero | actives 0.066% (n = 330,000);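 active means over half of replicate activation scores above 10%, or exactly half above 10 with the replicate mean above 10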
# TbMetRS inhib – T. brucei MetRS inhibitors, primary screen, biochemical, luminescence | purified T. brucei MetRS, ATP depletion, Kinase-Glo luminescence | inhibition, % at 11.9 µM | actives 0.4% (n = 360,000) | AID 624268, 2012;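 active means inhibition above a per-plate cutoff of the control wells' mean inhibition plus 3 SD, cut at about 5.5% in these data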;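 further: 0% = DMSO wells median and 100% = median of wells with control inhibitor compound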
#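 Material – parasite MetRS enzyme · Medium – HEPES-MgCl2-KCl buffer plus DTT, spermine, BSA, pyrophosphatase · Reagent – ATP, methionine and E. coli bulk tRNA substrates · Times – 15 min enzyme-compound preincubation, 2 h reaction, 10 min detection, 25 °C · Measured by – luminescence of leftover ATP · Evaluation – percent inhibition relative to median high and low control wells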
# SKN-1 inh – suppressors of acrylamide-induced Pgst-4::GFP reporter in worms, primary screen, SKN-1 inhibitor project, whole organism, uHTS, GFP/RFP fluorescence ratio, strain VP596 | actives 0.49% (n = 360,000) | inhibition, % at 21.8 µM | C. elegans VP596 Pgst-4::GFP/RFP ratio, 24 h;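 active means interference check ratio from 0.5 to 1.5 plus GFP to RFP signal ratio inhibition reaching or exceeding a fixed threshold, cut at about 30% in these data, passing the limit was not always enough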
# MT1-MMP act inh – blockers of MT1-MMP proenzyme processing, primary screen, HT1080 RFP-PRO-GFP cells, GFP/RFP fluorescence | Matrix metalloproteinase-14 (Homo sapiens), P50281 | AID 651647, 2012 | GFP/RFP ratio fluorescence, overnight; percent of plate control window, DMSO zero | actives 0.061% (n = 360,000) | GFP/RFP ratio change, % at 20 µM;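 active means GFP/RFP ratio change of at least 30% with cell ATP level not reduced by more than half and red fluorescence within 50% of control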
#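 Assay system: HT1080 RFP-PRO-GFP cells | Dosing: 20 µM single dose, 1% DMSO | Incubation: Cells overnight before dosing, compound overnight, 37 °C, 5% CO2 | Evaluation: GFP/RFP fluorescence ratio | Control set: DMSO-only wells and HT1080 RFP-L50D-GFP cell wells as references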
# NPR1 activator – GC-A stimulated cGMP production enhancers – HEK293 GC-A cells, cGMP TR-FRET, EC30 ANP, primary screen | actives 0.14% (n = 370,000) | 0% at EC30 ANP, 100% saturating ANP | activation, % at 10 µM; in the data active means activation above about 40%
# GC-B act – human GC-B receptor activators, primary screen, HEK293 GC-B cells, cGMP TR-FRET, EC30 CNP. 0% at EC30 CNP, 100% saturating CNP. Atrial natriuretic peptide receptor 2 (Homo sapiens), P20594. activation, % at 10 µM. actives 0.11% (n = 370,000);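 active means activation at 10 µM reaching about 35% in either raw or pattern-adjusted values, limit read from the data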
# Target sequence (P20594 whole entry, looked up): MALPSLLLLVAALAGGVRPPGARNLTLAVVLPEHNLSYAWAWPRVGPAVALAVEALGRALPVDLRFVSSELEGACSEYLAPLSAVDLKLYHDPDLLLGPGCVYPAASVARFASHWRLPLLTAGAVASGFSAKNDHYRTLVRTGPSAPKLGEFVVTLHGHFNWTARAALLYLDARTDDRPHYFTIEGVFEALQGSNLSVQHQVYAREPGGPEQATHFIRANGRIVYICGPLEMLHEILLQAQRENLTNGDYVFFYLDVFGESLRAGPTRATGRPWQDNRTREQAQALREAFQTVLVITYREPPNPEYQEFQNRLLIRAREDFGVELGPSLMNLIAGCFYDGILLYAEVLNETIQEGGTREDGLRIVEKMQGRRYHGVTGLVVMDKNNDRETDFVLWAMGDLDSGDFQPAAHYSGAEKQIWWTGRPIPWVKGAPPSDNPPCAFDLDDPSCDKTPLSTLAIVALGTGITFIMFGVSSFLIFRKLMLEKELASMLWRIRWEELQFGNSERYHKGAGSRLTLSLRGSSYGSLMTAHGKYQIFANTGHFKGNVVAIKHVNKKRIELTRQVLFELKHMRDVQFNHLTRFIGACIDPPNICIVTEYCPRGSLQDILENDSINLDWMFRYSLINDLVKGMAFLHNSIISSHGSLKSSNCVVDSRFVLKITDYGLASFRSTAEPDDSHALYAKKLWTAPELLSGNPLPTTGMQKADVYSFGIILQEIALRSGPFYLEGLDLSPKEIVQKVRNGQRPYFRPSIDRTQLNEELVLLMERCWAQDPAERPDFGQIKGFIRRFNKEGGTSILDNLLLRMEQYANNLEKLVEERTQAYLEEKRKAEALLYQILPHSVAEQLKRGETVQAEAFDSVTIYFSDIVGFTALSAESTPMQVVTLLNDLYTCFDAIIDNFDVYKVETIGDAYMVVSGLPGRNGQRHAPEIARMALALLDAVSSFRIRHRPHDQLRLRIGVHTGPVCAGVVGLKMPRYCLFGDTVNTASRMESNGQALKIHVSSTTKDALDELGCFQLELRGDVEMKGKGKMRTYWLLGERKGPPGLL
# * = called active by the depositor; nt = no result shown. Most compounds without a hit are left out; they make up all but 1.1% or so of the library.
SMILES,A1 inh,TbMetRS inhib,SKN-1 inh,MT1-MMP act inh,NPR1 activator,GC-B act
Cc1ccc(-n2c(O)c(C=Nc3ccc(S(=O)(=O)N(C)C)cc3)c(=O)[nH]c2=O)cc1,-0.2,0.3,33.8*,-206.7,1.6,-3.5
Oc1ccc(/C=N/NP(=S)(c2ccccc2)c2ccccc2)cc1,0.8,-0.1,37.8*,-2.4,-5.2,0.1
COC1CCC(OC2CC(C3(C)CCC4(CC(O)C(C)C(C(C)/C=C(\C)C(=O)C(C)CC(C)C(=O)O)O4)O3)OC3(OC(C4OC(O)(CO)C(C)CC4C)CC3C)C2C)OC1C (stereo not drawn),nt,-0.1,-2.3,-2.2,5.5,-4.6
Cc1c2cnn(CC(=O)N3CCC4(CC3)OCCO4)c(=O)c2c(C)n1Cc1ccc(F)cc1,-0.2,-1.1,-3.4,3.7,5.5,1.6
CC1C2Cc3ccc(O)cc3C1(C)CCN2CC1CC1 (stereo not drawn),nt,nt,nt,nt,1.1,-4.5
O=C1c2ccccc2-c2cc3ccccc3cc21,nt,0.5,29.9,-0.1,-0.8,2.7
C=CC1C[N+]2(C)CCC1CC2C(O)c1ccnc2ccccc12 (stereo not drawn),nt,nt,nt,nt,3.7,2.3
Cc1cc(N(CCCl)CCCl)ccc1C=Cc1ccncn1,nt,-0.2,42.4*,-106.9,-10.6,-5.9
CC(C)(C)n1nnnc1C1CN=C(c2ccccc2)c2ccccc2N1 (stereo not drawn),nt,nt,nt,nt,1.2,4.4
O=C1NC(=S)NC(=O)C1=Cc1ccc(Br)s1,0.2,-0.3,20.3,-12.5,31.8,33.6
O=C(Cn1ncc2c3ccccc3n(Cc3ccccc3F)c2c1=O)N1CCC2(CC1)OCCO2,0.5,-0.3,13.3,-2.7,29.4,41.5*
CC(=O)N1c2ccccc2C(c2ccccc2)=NCC1C(=O)NC1CCCCC1 (stereo not drawn),nt,nt,nt,nt,-2.7,-1.4
CC(=O)NCC1=C(c2ccc(S(C)(=O)=O)cc2)C[C@@H]2CC[C@H]1N2CCOc1ccccc1,nt,nt,nt,nt,-2.5,2.7
Cc1ccc(N2C(=O)NC(=O)/C(=C/c3cnn(-c4ccc(C)cc4)c3)C2=O)cc1,-0.1,0.5,5.0,2.7,56.6*,10.5
Cc1ccc(N=Cc2c(O)n(-c3ccc(C)cc3)c(=O)[nH]c2=O)cc1,0.8,0.0,25.1,-1.2,1.5,-0.4
C=CCN1CC[C@]23c4c5ccc(O)c4OC2C(=O)CC[C@@]3(O)[C@H]1C5 (stereo partly drawn),nt,nt,nt,nt,-1.4,-1.6
Cc1cccc(N2C(=O)NC(=O)/C(=C\c3ccc4c(c3)CCCN4Cc3ccccc3)C2=O)c1,0.1,0.5,39.6*,-5.8,23.8,11.3
COC(=O)C1=C(c2ccc(OC(F)(F)F)cc2)C[C@@H]2CC[C@H]1N2C(=O)NCC1CC1,-0.6,-0.3,-1.4,-2.1,-0.3,125.6*
COc1ccc2nc(-c3ccc(CN4CCC(n5c(=O)[nH]c6cc(Cl)ccc65)CC4)cc3)c(-c3ccccc3)nc2c1,nt,nt,nt,nt,-2.1,6.5
CNC(=O)Oc1cccc(-c2cn3cc(OC(=O)NC)ccc3n2)c1,-6.0,-0.2,49.6*,nt,-2.5,-1.8
COC(=O)C1C(c2ccc(Cl)cc2)CC2CCC1N2C (stereo not drawn),nt,nt,nt,nt,-2.5,-1.6
CN1C(=O)C(=Cc2sc(=O)n(-c3ccccc3)c2N2CCCCC2)C(=O)N(C)C1=O,nt,-0.3,38.5*,-65.5,0.3,-0.5
CN1C(=O)/C(=C\c2ccc(Br)s2)C(=O)NC1=S,0.1,-0.3,37.3*,nt,19.7,11.7
O=C1C=C(N2CC2)c2ccccc2C1=O,nt,0.8,36.8*,19.4,-8.3,-3.1
Cc1cc(N2CCNC[C@@H]2C)ccc1N1CCN[C@@H](C)C1,nt,nt,nt,nt,1.8,-2.1
